# From PubChem
# Shown are actives, neighbours in structure and some others; about 3% of the full set was active somewhere.
# 5HT1a ag = agonists of human 5-HT1a serotonin receptor; CHO 5-HT1a Ga15 NFAT-bla reporter, FRET ratio; 0% basal, 100% maximal reference agonist; activation, % at 10 µM; actives 0.56% (n = 65,000); AID 567;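 active = activation above the screen-wide mean activation plus 3 SD, cut at about 19% in these data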;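 note: 0% = DMSO wells and 100% = 5-CT at EC100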
# 5HT1E ag = agonists of human 5-HT1E serotonin receptor; CHO 5-HT1E Ga15 NFAT-bla reporter, FRET; 0% DMSO wells, 100% control agonist wells; activation, % at 6 µM; actives 0.69% (n = 65,000);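 active = activation above a set limit, the screen-wide mean activation plus 3 SD, cut at about 8.5% in these data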;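 note: 100% = positive control agonist at 1 µM giving full maximal response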
# Target sequence (P28566 whole entry, looked up): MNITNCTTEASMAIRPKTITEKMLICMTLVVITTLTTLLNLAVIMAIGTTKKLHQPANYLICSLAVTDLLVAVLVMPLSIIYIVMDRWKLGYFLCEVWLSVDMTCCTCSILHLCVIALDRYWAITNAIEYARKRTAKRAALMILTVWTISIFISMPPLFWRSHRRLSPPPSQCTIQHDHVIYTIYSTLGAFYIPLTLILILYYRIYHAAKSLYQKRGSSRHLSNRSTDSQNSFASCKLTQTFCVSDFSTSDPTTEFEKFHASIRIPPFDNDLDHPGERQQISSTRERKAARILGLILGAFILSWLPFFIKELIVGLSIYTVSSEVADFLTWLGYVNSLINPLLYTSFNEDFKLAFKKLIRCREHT
# S1P1 ag-PAM = S1P1 (human) agonism or agonism potentiation; P21453; S1P1 CRE-bla cells, forskolin, beta-lactamase FRET, potentiator mode; S1P1 agonist co-added at EC20, 2 nM; 100% = saturating reference agonist, 0% = basal; activation, % at 9.5 µM; actives 0.57% (n = 56,000); AID 449;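 active = activation above a cutoff set at the mean activation of all tested compounds plus 3 SD, cut at about 54% in these data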;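 note: forskolin at 4 µM as EC80 and the EC20 agonist is SEW2871; 100% = SEW2871 at its EC100 plus forskolin at EC80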
# S1P3 ag = agonists of human S1P3 receptor | actives 0.1% (n = 60,000) | S1P3 NFAT-BLA reporter cells, agonism, FRET ratio; relative to 1 µM S1P, basal subtracted | Q99500 | activation, % at 4.5 µM;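 active = activation above the screen-wide mean plus 3 SD, cut at about 4.5% in these data, passing the limit was not always enough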
#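 Benchmarks: high control 1 µM S1P / System: stable CHO line with human S1P3, Gα16, NFAT-BLA reporter / Dosing: single compound concentration, 4.5 µM final / Timing: 4 h compound at 37 °C, 2 h substrate at RT / Measured by: FRET β-lactamase substrate fluorescence, excitation 405 nm, 460/535 nm emission ratio, background-subtracted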
# 5HT1a antag = antagonists of human 5-HT1a serotonin receptor; P08908; CHO 5-HT1a Ga15 NFAT-bla reporter, antagonist mode; inhibition, % at 10 µM; actives 0.68% (n = 62,000); AID 612;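 active = inhibition above the mean of all tested compounds plus 3 SD, cut at about 43% in these data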;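 note: receptor stimulated by 5-CT agonist at 100 nM near EC80; beta-lactamase reporter measured by ratiometric fluorescence of a cleavable substrate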
# HTR1E antagonist = antagonists of human 5-HT1E serotonin receptor. inhibition, % at 6 µM. CHO 5-HT1E Ga15 NFAT-bla reporter, FRET, antagonist. actives 0.99% (n = 65,000). AID 571;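 active = inhibition above a set limit, the mean inhibition across every tested compound plus 3 SD, cut at about 29% in these data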;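 note: signal is the 460 over 535 nm emission ratio of beta-lactamase substrate; 0% = agonist plus DMSO wells and 100% = wells without agonist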
# * marks the source's active call; other numbers are inactive results; . = no result shown.
SMILES,5HT1a ag,5HT1E ag,S1P1 ag-PAM,S1P3 ag,5HT1a antag,HTR1E antagonist
O=C1c2ccccc2C(Nc2ccc(S(=O)(=O)N3CCCCCC3)cc2)N1Cc1ccco1 (centres undefined),43.8*,0.0,22.6,-0.8,13.2,5.4
O=C(NC1CC1)c1cccc(Nc2ccc(-c3ccc4c(c3)OCCO4)nn2)c1,-3.4,-1.8,21.5,-0.8,34.0,22.0
Cc1cc(NC(=O)CCCSc2nc(-c3ccco3)cc(C(F)(F)F)n2)no1,0.3,6.4,.,-1.1,-1.3,-6.3
CCn1c(N2CCN(CC(=O)c3ccc(OC)cc3)CC2)nc2ccccc21,3.9,17.8*,5.2,0.4,-8.8,-6.1
CCC(=O)Oc1ccc2c(C)cc(=O)oc2c1C,65.0*,-0.2,-1.4,-2.1,6.2,6.3
CCc1nc(Nc2ccc(N3CCN(C(C)=O)CC3)cc2)c2oc3ccccc3c2n1,4.1,-0.1,-35.3,0.1,1.2,33.8*
O=C(NCc1n[nH]c(=S)n1-c1ccc(F)cc1)c1ccco1,-4.0,0.5,.,.,1.7,-7.6
COc1ccc2nc3sc(C(=O)N4CCN(C)CC4)cc3cc2c1,0.5,25.3*,-22.2,-0.8,-9.0,1.1
Cc1cc(C)nc(N2CCN(c3nc(C)nc4c3oc3ccccc34)CC2)n1,-0.5,-0.6,.,.,4.9,-8.5
COc1nc(OC/C(N)=N/O)nc(N2CCOCC2)n1,-0.7,0.6,1.3,0.7,-7.2,-9.3
O=C(O)CCN1C(=O)NC2(CCCC2)C1=O,-0.8,0.1,-7.2,-0.8,-1.0,-0.2
Cc1nnc(SC(=O)N2c3ccccc3Sc3ccccc32)s1,-1.4,0.1,115.1*,-0.5,74.1*,24.1
Cc1nn(C)c(C)c1Sc1ccc(Br)cc1,-3.0,-1.4,19.2,-1.6,20.2,4.5
CCOC(=O)c1ccccc1NC(=O)CN(c1ccccc1)S(=O)(=O)N(C)C,2.7,0.4,.,0.8,14.5,0.9
COc1ccc(/C=C/C(O)=C2/C(=O)N(C)C3(C)CC2c2ccccc2O3)cc1 (centres undefined),-1.4,-0.5,-4.6,-0.6,45.9*,19.7
CCN(CC)C(=O)CN(C#N)c1nc(NC(C)C)nc(NC(C)C)n1,-0.9,-0.1,8.2,-0.7,.,-11.5
C=CCNC(=O)C1CCCN(S(C)(=O)=O)C1 (centres undefined),-0.3,14.2*,13.9,-1.0,2.7,4.6
COC(=O)c1ccc2c(=O)n(Cc3ccc4c(c3)OCO4)c(SCC(=O)N3CCCC3)nc2c1,95.7*,-5.0,.,.,4.8,12.3
C=CCn1c2ccccc2c2nnc(SCCCn3c(=O)[nH]c4ccccc43)nc21,10.4,0.8,.,.,47.6*,21.5
O=C1N(CN2CCC3(CC2)OCCO3)c2ccccc2C12OCCCO2,-2.9,-0.1,-6.8,0.4,-9.5,0.0
Cc1cccc(/N=C/c2c(O)n(-c3cc(Cl)ccc3N3CCOCC3)c(=O)c3ccccc23)n1,-2.4,0.3,7.8,-0.8,0.0,-7.0
CCCn1c(=O)c2ccccc2n2c(SCN3C(=O)c4ccccc4C3=O)nnc12,-2.3,-0.3,-17.5,-0.6,10.7,0.6
COc1ccc(CC(C)N2CCN(c3ccccc3OC)CC2)cc1OC (centres undefined),-0.2,1.3,5.0,-1.3,98.2*,7.5
C=CCOC(=O)c1sc(NC(=O)c2ccco2)nc1C,-2.4,-1.2,-8.3,-0.5,1.5,5.7
CC1(C)CC(=O)C2=C(C1)NC(=O)CC2c1ccc(N(CCC#N)CCC#N)cc1 (centres undefined),-4.9,0.1,-0.7,-1.2,-3.1,-8.0
SMILES,5HT1a ag,5HT1E ag,S1P1 ag-PAM,S1P3 ag,5HT1a antag,HTR1E antagonist
CC1=C(C(=O)OC2CCCC2)C(c2ccc(C)o2)C2=C(CC(c3cccs3)CC2=O)N1 (centres undefined),0.1,-0.2,14.0,-1.7,44.6*,39.5*
CCCN1CCC(N2CCN(c3ccccc3OC)CC2)CC1,-0.5,-0.4,15.9,-0.7,63.3*,1.3
CNC(=O)c1ccc(-c2sc3nc(N4CCOCC4)c4c(c3c2N)CCCC4)o1,4.3,2.0,.,-0.2,6.3,32.0*
CCOc1ccc(C(=O)CN2CCN(S(=O)(=O)c3ccc(OC)cc3)CC2)cc1,-2.5,-0.3,-19.0,-0.2,1.0,-5.5
COc1ccc(C2=NOC(C(=O)NCc3ccc(F)cc3)C2)cc1 (centres undefined),-1.9,-0.3,11.6,0.0,40.5,56.3*
CCOC(=O)c1ccc(N=c2sc(C(=O)OC)cc(=O)n2CCCN2CCOCC2)cc1,0.4,-2.5,24.6,-1.6,31.6,40.0*
CCOC(=O)c1ccc(NC(=O)Nc2ccn(C)n2)cc1,-3.9,0.5,-26.9,-0.1,5.7,3.4
NC(=O)CN1CCN(C(=O)Nc2ccccc2)CC1,-2.6,0.4,1.9,-0.5,-6.2,1.3
Nc1cc(C(=O)O)ccc1Nc1ccc(F)c(F)c1,-1.7,33.2*,-0.8,-1.0,-6.0,-8.3
O=C(Nc1cccc(-c2nc3ccccc3[nH]2)c1)c1cccc(NC(=O)c2ccco2)c1,2.3,0.3,3.4,-0.2,32.8,43.3*
C=CCNC(=O)c1cc(-c2ccc(Br)cc2)on1,-1.4,1.6,-4.5,-0.2,-5.3,-6.0
O=C(CSc1nc2ccccc2c(=O)n1CC1CCCO1)NCC1CCCO1 (centres undefined),0.2,0.0,-12.8,-0.2,-1.4,-2.9
CC(C)OC(=O)CN1CCN(C2c3ccccc3-c3ccccc32)CC1,-2.8,0.8,-28.4,-0.8,-9.0,1.6
O=C1N(CN2CCN(c3cccc(Cl)c3)CC2)c2ccccc2C12OCCCO2,1.5,23.9*,19.4,1.9,9.5,6.6
CCN(C(=O)c1c(OC)cccc1OC)c1nnc(-c2cccnc2)s1,0.3,0.0,-3.9,1.1,-3.2,-3.0
CC(C)(C)Nc1nc(SCc2ccccc2)nc(N2CCOCC2)n1,0.0,-0.2,-69.0,2.1,-5.5,6.2
CCn1c(Cc2ccccc2)nnc1SCC(=O)Nc1ccc(N2CCOCC2)c(Cl)c1,0.6,0.9,.,-1.3,-4.5,-0.3
CCc1ccc(-c2nc(-c3ccncc3)no2)cc1,-0.1,-0.3,76.0*,-0.8,1.7,-5.7
O=c1[nH]c2ccccc2n1CCCSc1cnc2ccccc2n1,1.1,2.0,44.8,-0.4,18.0,9.9
O=c1c2cc(N3CCOCC3)ccc2[nH]c(=S)n1CCCN1CCCCC1,-0.5,0.4,.,.,-5.8,16.1
CCOC(=O)c1cnn(CCOC(=O)Cc2cccs2)c1NC(=O)Cc1cccs1,0.0,-0.4,-7.0,0.4,5.8,0.2
